Bioassay records as filed in PubChem BioAssay.
A selection: hits, their analogues and other compounds. The true share with any hit is near 2%.
p47phox inh: p47phox (human) inhibition. P14598. p47phox/p22phox peptide binding, fluorescence polarization, 2 h. inhibition, % at 24.7 µM. actives 0.53% (n = 220,000). AID 1274;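 note: 0% = p47phox with labelled peptide and 100% = labelled peptide alone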
Target sequence (P14598 whole entry, looked up): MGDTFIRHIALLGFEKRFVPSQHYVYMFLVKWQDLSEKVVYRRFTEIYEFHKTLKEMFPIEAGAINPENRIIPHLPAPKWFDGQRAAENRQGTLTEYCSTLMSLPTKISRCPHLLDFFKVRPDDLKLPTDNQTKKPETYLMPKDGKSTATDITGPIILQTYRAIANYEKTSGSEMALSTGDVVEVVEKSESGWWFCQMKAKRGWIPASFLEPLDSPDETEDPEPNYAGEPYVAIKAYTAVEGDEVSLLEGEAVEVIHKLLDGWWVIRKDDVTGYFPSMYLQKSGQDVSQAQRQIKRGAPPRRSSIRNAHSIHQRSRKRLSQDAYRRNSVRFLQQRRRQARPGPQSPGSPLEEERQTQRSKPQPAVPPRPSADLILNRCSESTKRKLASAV
Hck Nef HTS: human Hck-Nef kinase inhibition; P08631; Recombinant Hck-YEEI plus Nef, Z-Lyte FRET kinase assay; inhibition, % at 20 µM; actives 0.68% (n = 220,000); AID 463187;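 active = Hck-Nef kinase inhibition above about 50%, limit read from the data; inactive = inhibition below that limit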;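 note: 0% = DMSO with Hck plus Nef and 100% = Hck alone without Nef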
14-3-3 Bad PPI: disrupts binding of bovine 14-3-3 zeta to phospho-Bad peptide; P63103; TR-FRET 14-3-3zeta/Dy647-pBad peptide displacement, 1 h; inhibition, % at 21.7 µM; actives 0.71% (n = 220,000); AID 781;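 active = inhibition above about 70%, limit read from the data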;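 note: 0% = full 14-3-3 plus peptide FRET controls and 100% = background without 14-3-3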
eIF4E-4G inh: eIF4E/eIF4G interaction inhibition in translation initiation | P63073+Q04637 | TR-FRET eIF4E-eIF4GI(517-606) binding, 2 h | inhibition, % at 21.7 µM | actives 0.37% (n = 220,000) | AID 782;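 note: 0% = full FRET control wells and 100% = background wells lacking eIF4GI fragment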
Diaphorase act: counter-screen for diaphorase-based assays: diaphorase activators and chemical reducers. Diaphorase/resazurin coupled assay, resorufin fluorescence, 16 min; active compounds read high; 1 = vehicle wells, 0 = NADH-free wells. activation factor at 20 µM. actives 0.005% (n = 190,000). AID 1229;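 active = diaphorase activity raised at least twofold by the compound at 20 µM; inactive = activation factor below 2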
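Material: Purified diaphorase enzyme from Clostridium kluyveri | Buffer or medium: 50 mM HEPES pH 7.4 with 4.542 mM MgCl2, 0.005% Tween 20 | Times: 16 min enzyme reaction, ambient temperature | Signal: Red resorufin fluorescence at 544/590 nm excitation/emission | Measure: Increased resorufin signal from activators or reducing compounds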
The depositor's hits bear a star; · = not tested or not shown; [ ] = another dose, or the depositor's remark.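 Rule for the calls, unless noted: active = inhibition above about 30% (limit read from the data); inactive = the rest.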

SMILES | p47phox inh | Hck Nef HTS | 14-3-3 Bad PPI | eIF4E-4G inh | Diaphorase act
CC(CN1CCN(C)CC1)OC(=O)c1ccc(F)cc1 (configuration not stated) | -4 | -26 | 91* | 2 | 0.8
O=C(C1CCCN(Cc2ccccc2)C1)N1CCc2ccccc2C1 (configuration not stated) | -7 | 1 | 78* | 1 | 0.9
O=S(=O)([N-]c1nc2ccccc2nc1-n1cc[n+](Cc2ccccc2)c1)c1ccc(Cl)cc1 | -16 | -6 | 1 | -8 | ·
O=C1C(Cl)=C(N2CCCCC2)C(=O)C(Cl)=C1c1cnc(N2CCCCC2)s1 | 10 | -4 | 27 | 37*[fluorescence artefact?] | 0.4
COc1ccc(S(=O)(=O)N2CCOCC2)cc1NC(=O)CSc1cccc[n+]1[O-] | -8 | 4 | 3 | 6 | ·
CC(=O)Oc1ccc2ccc(=O)oc2c1 | -7 | 122* | 4 | 2 | 0.9
O=C(c1ccco1)N1CCN(Cc2cn[nH]c2-c2cccc3ccccc23)CC1 | -6 | 15 | -2 | 0 | ·
Cc1nc2ccc(NC(=O)Cc3ccccc3F)cc2s1 | -7 | -5 | 13 | -5 | 1
O=C(NCCN1CCOCC1)c1cc2n(n1)C(C(F)(F)F)CC(c1ccc(F)cc1)N2 (configuration not stated) | -6 | 0 | 8 | 3 | 1.1
CC1(C2CC2)NC(=O)NC1=O (configuration not stated) | -3 | -17 | 3 | 90*[fluorescence artefact?] | 0.9
CCc1cc2c3c(c(=O)oc2cc1O)CCCC3 | -3 | 91* | -2 | 2 | 0.8
CC(=O)Nc1ccc2nc(CN3CCN(Cc4ccc(F)cc4)C(CCO)C3)ccc2c1 (configuration not stated) | -7 | 12 | -6 | 0 | 1.1
CCOc1ccccc1NC(=O)C1CCN(S(=O)(=O)c2cccc3cccnc23)CC1 | -8 | 3 | 1 | 57*[fluorescence artefact?] | 0.8
O=C(N/N=C1/C(=O)c2cccc3cccc1c23)c1ccc(Cl)cc1 | 48* | 21 | 85*[fluorescence artefact?] | 6 | 0.3
O=C(Cc1ccc([N+](=O)[O-])cc1)N1N=C(C2CC2)CC1(O)C(F)(F)F (configuration not stated) | -5 | -13 | 91* | 1 | 1
NNC(=O)c1nc(Cl)c(Cl)c(N)c1Cl | 0 | 20 | -5 | -7 | ·
Cn1/c(=N/N=C/c2ccc([N+](=O)[O-])cc2)sc2ccccc21 | -7 | -1 | 19 | -10 | 1.1
COc1cc(NC(=O)c2cc(C)on2)cc(C(=O)Nc2cccc(C(F)(F)F)c2)c1 | 43* | 14 | -4 | -6 | ·
O=C(NC(=S)N1CCN(c2ccccc2)CC1)c1ccc(S(=O)(=O)N2CCOCC2)cc1 | -6 | 7 | -2 | -2 | ·
Cc1ccc(C2C(C#N)=C3N=C(N)c4ccccc4N3C3=C2C(=O)CCC3)cc1 (configuration not stated) | -6 | 16 | 26 | 1 | ·
O=C1C(=Cc2ccco2)C(=O)c2ccccc21 | -8 | 9 | -25 | 4 | 0.8
CN(C1CCCCC1)S(=O)(=O)c1ccc2c(c1)c(=O)c(C(=O)NCCCN1CCCC1)cn2C | -2 | 4 | 7 | 2 | 0.8
c1ccc(-n2nnc3cnccc32)cc1 | -10 | 0 | -2 | 31* | 0.9
COc1ccc(-c2ocnc2C(=O)NCc2nn(-c3ccccc3)nc2C)cc1 | -13 | -7 | -4 | 2 | ·
Cn1cnc([N+](=O)[O-])c1Sc1nc2ccccc2[nH]1 | -8 | -10 | 2 | 6 | ·
CCCn1c(SC(C)C(=O)O)nc2ccccc21 (configuration not stated) | 11 | 0 | 83* | -1 | 0.9
Cc1cccc(NC(=O)CN2C(=O)S/C(=C\c3cccn3-c3cccc(C(=O)O)c3)C2=O)c1 | -26 | 72* | -4 | 6 | 0.9
Nc1c(C(=O)N/N=C/c2cccnc2)oc2nc(-c3ccco3)cc(-c3ccco3)c12 | -26 | 64* | -2 | 9 | ·
O=C(CCn1cnnn1)Nc1ccc(F)cc1 | -2 | 20 | -10 | 2 | 1
COc1cc(-c2noc(-c3ccccc3C(=O)NCc3ccco3)n2)cc(OC)c1OC | 42* | 0 | -10 | -3 | 0.8
